Results reported in ChEMBL document CHEMBL3259701, “Siderophore receptor-mediated uptake of lactivicin analogues in gram-negative bacteria” (J Med Chem, 2014).
In brackets after ≈: the same amount, converted by molar mass.

Legend:
Escherichia coli [1] = assay: Antibacterial activity against Escherichia coli DH5alpha expressing beta-lactamase TEM-24 by CLSI broth microdilution method; type: functional; settings: DH5[alpha]
Escherichia coli [2] = assay: Antibacterial activity against Escherichia coli DH5alpha expressing beta-lactamase CTX-M-15 by CLSI broth microdilution method; type: functional; settings: DH5[alpha]
Escherichia coli [3] = assay: Antibacterial activity against Escherichia coli DH5alpha expressing beta-lactamase OXA-58 by CLSI broth microdilution method; type: functional; settings: DH5[alpha]
Escherichia coli [4] = assay: Antibacterial activity against Escherichia coli DH5alpha expressing beta-lactamase VIM-2 by CLSI broth microdilution method; type: functional; settings: DH5[alpha]
Escherichia coli [5] = assay: Antibacterial activity against Escherichia coli DH5alpha expressing beta-lactamase TEM-1 by CLSI broth microdilution method; type: functional; settings: DH5[alpha]
Escherichia coli [6] = assay: Antibacterial activity against Escherichia coli DH5alpha expressing beta-lactamase KPC-3 by CLSI broth microdilution method; type: functional; settings: DH5[alpha]
Escherichia coli [7] = assay: Antibacterial activity against Escherichia coli DH5alpha expressing beta-lactamase NDM-1 by CLSI broth microdilution method; type: functional; settings: DH5[alpha]
Escherichia coli [8] = assay: Antibacterial activity against Escherichia coli DH5alpha harboring pUCP26 empty vector by CLSI broth microdilution method; type: functional; settings: DH5[alpha]
Escherichia coli [9] = assay: Antibacterial activity against Escherichia coli DH5alpha by CLSI broth microdilution method; type: functional; settings: DH5[alpha]
Escherichia coli [10] = assay: Antibacterial activity against Escherichia coli DH5alpha expressing beta-lactamase OXA-24/40 by CLSI broth microdilution method; type: functional; settings: DH5[alpha]
Escherichia coli [11] = assay: Antibacterial activity against Escherichia coli DH5alpha expressing beta-lactamase SHV-5 by CLSI broth microdilution method; type: functional; settings: DH5[alpha]
Escherichia coli [12] = assay: Antibacterial activity against Escherichia coli DH5alpha expressing beta-lactamase SHV-12 by CLSI broth microdilution method; type: functional; settings: DH5[alpha]
[13] = target: Penicillin-binding protein 1A (Pseudomonas aeruginosa PAO1, UniProt Q07806); assay: Displacement of fluorescent Bocillin FL from N-terminal His tagged Pseudomonas aeruginosa PAO1 PBP1a (residues 36 to 822) expressed in Escherichia coli BL21 (Gold cells)
Penicillin-binding protein 1A, sequence (Q07806 whole entry, the tested form may be a part): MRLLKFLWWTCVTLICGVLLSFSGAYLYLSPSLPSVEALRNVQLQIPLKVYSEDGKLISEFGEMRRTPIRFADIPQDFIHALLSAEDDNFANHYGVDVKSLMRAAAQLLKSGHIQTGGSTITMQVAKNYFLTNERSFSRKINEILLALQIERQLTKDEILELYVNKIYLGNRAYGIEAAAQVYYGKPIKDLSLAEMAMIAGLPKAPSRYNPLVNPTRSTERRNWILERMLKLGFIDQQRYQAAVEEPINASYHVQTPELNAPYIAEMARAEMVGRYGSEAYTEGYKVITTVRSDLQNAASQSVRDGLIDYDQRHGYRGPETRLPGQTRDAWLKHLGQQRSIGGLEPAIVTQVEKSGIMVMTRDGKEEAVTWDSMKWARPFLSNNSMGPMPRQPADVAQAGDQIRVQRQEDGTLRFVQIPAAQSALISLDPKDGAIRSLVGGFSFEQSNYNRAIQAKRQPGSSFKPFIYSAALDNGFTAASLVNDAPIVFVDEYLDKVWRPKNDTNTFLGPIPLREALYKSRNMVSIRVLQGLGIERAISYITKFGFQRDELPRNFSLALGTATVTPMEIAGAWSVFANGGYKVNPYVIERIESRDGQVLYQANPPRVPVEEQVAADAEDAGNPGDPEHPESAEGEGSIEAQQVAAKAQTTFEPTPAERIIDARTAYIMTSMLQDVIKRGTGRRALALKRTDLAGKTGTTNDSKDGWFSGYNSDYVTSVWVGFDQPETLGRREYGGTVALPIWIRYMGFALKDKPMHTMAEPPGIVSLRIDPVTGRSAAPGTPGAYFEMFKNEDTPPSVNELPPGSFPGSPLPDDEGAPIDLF

Escherichia coli [14] = assay: Ratio of MIC for Escherichia coli DH5alpha expressing beta-lactamase OXA-24/40 to MIC for Escherichia coli DH5alpha harboring pUCP26 empty vector; type: functional, DH5[alpha]
Procedure, shortened: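 Isogenic E. coli panel in which each strain was engineered to express a single common β-lactamase. MIC for the OXA-24/40 strain was divided by the MIC for the empty-vector control strain. MICs were obtained by CLSI broth microdilution.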

Pseudomonas aeruginosa [15] = assay: Antibacterial activity against Pseudomonas aeruginosa PAO1 by CLSI broth microdilution method; type: functional
Pseudomonas aeruginosa [16] = assay: Antibacterial activity against Pseudomonas aeruginosa 1091-05 by CLSI broth microdilution method; type: functional
Klebsiella pneumoniae = assay: Antibacterial activity against Klebsiella pneumoniae KP-3700 by CLSI broth microdilution method; type: functional
Acinetobacter baumannii = assay: Antibacterial activity against Acinetobacter baumannii AB-3167 by CLSI broth microdilution method; type: functional
[17] = Displacement of fluorescent Bocillin FL from Pseudomonas aeruginosa PBP2
[18] = Displacement of fluorescent Bocillin FL from Pseudomonas aeruginosa PBP1b
[19] = Displacement of fluorescent Bocillin FL from Pseudomonas aeruginosa PBP3
Escherichia coli [20] = assay: Antibacterial activity against Escherichia coli EC-28 by CLSI broth microdilution method; type: functional

Row | IC50 [13] [nM] | MIC (Pseudomonas aeruginosa [15]) [µg/mL] | MIC (Pseudomonas aeruginosa [16]) [µg/mL] | MIC (Klebsiella pneumoniae) [µg/mL] | MIC (Acinetobacter baumannii) [µg/mL] | IC50 [17] [nM] | IC50 [18] [nM] | MIC (Escherichia coli [20]) [µg/mL] | SMILES | MIC (Escherichia coli [1]) [µg/mL] | MIC (Escherichia coli [2]) [µg/mL] | MIC (Escherichia coli [3]) [µg/mL] | MIC (Escherichia coli [4]) [µg/mL] | MIC (Escherichia coli [5]) [µg/mL] | MIC (Escherichia coli [6]) [µg/mL] | MIC (Escherichia coli [7]) [µg/mL] | MIC (Escherichia coli [8]) [µg/mL] | MIC (Escherichia coli [10]) [µg/mL] | MIC (Escherichia coli [11]) [µg/mL] | MIC (Escherichia coli [12]) [µg/mL] | IC50 [19] [nM] | other results
1 |  |  |  |  |  |  |  |  | CC1(C)[C@H](NC(=O)/C(=N\OCc2cc(=O)c(O)cn2O)c2csc(N)n2)C(=O)N1OS(=O)(=O)O | > 64 | 1 (≈ 1.93 µM) | 0.125 (≈ 0.241 µM) | 0.03 (≈ 0.0579 µM) | 0.03 (≈ 0.0579 µM) | 0.125 (≈ 0.241 µM) | 0.06 (≈ 0.116 µM) | 0.125 (≈ 0.241 µM) | 0.125 (≈ 0.241 µM) | > 64 | > 64 |  | MIC (Escherichia coli [9]): 0.125 µg/mL (≈ 0.241 µM)
2 | 110 | > 64 | > 64 | > 64 | > 64 | 47100 | 2440 | > 64 | CC(C)(O/N=C(\C(=O)N[C@H]1CON(C2(C(=O)O)C[C@@H](NC(=O)OCc3ccccc3)C(=O)O2)C1=O)c1csc(N)n1)C(=O)O (some centres undefined) |  |  |  |  |  |  |  |  |  |  |  |  | 
3 | 65 | > 64 | > 64 | > 64 | > 64 | 33300 | 1740 | > 64 | CC(C)(O/N=C(\C(=O)N[C@H]1CON(C2(C(=O)O)C[C@H](NC(=O)OCc3ccccc3)C(=O)O2)C1=O)c1csc(N)n1)C(=O)O (some centres undefined) |  |  |  |  |  |  |  |  |  |  |  |  | 
4 | 46 | 16 (≈ 24.5 µM) | 2 (≈ 3.06 µM) | 16 (≈ 24.5 µM) | 0.5 (≈ 0.765 µM) | 6410 | 820 | 1 (≈ 1.53 µM) | CC(C)(O/N=C(\C(=O)N[C@H]1CON(C2(C(=O)O)C[C@@H](NC(=O)c3cc(=O)c(O)cn3O)C(=O)O2)C1=O)c1csc(N)n1)C(=O)O (some centres undefined) |  |  |  |  |  |  |  |  |  |  |  | 65 | 
5 | 46 | 2 (≈ 3.06 µM) | 64 (≈ 97.9 µM) | 8 (≈ 12.2 µM) | 0.5 (≈ 0.765 µM) | 3700 | 820 | 1 (≈ 1.53 µM) | CC(C)(O/N=C(\C(=O)N[C@H]1CON(C2(C(=O)O)C[C@H](NC(=O)c3cc(=O)c(O)cn3O)C(=O)O2)C1=O)c1csc(N)n1)C(=O)O (some centres undefined) |  |  |  |  |  |  |  |  |  |  |  | 92 | 
6 |  |  |  |  |  |  |  |  | CC[C@H](O)Cn1c(-c2cc(=O)c(O)c[nH]2)nn(S(=O)(=O)[N-]C(=O)N2C[C@H](NC(=O)/C(=N\OC(C)(C)C(=O)[O-])c3csc(N)n3)C2=O)c1=O.[Na+].[Na+] | 0.125 | 0.25 | 0.125 | 0.015 | 0.03 | 0.06 | 0.03 | 0.125 | 0.25 | 0.5 | 0.25 |  | MIC (Escherichia coli [9]): 0.125 µg/mL
7 |  |  |  |  |  |  |  |  | CC1(C)S[C@@H]2[C@H](NC(=O)[C@H](N)c3ccccc3)C(=O)N2[C@H]1C(=O)O [AMPICILLIN] | > 64 | > 64 | > 64 | > 64 | > 64 | 64 (≈ 183 µM) | > 64 |  | 32 (≈ 91.6 µM) | > 64 | > 64 |  | 

Row | SMILES | IC50 [13] [nM] | MIC (Pseudomonas aeruginosa [15]) [µg/mL] | MIC (Pseudomonas aeruginosa [16]) [µg/mL] | MIC (Klebsiella pneumoniae) [µg/mL] | MIC (Acinetobacter baumannii) [µg/mL] | IC50 [17] [nM] | IC50 [18] [nM] | MIC (Escherichia coli [20]) [µg/mL] | MIC (Escherichia coli [1]) [µg/mL] | MIC (Escherichia coli [2]) [µg/mL] | MIC (Escherichia coli [3]) [µg/mL] | MIC (Escherichia coli [4]) [µg/mL] | MIC (Escherichia coli [5]) [µg/mL] | MIC (Escherichia coli [6]) [µg/mL] | MIC (Escherichia coli [7]) [µg/mL] | MIC (Escherichia coli [8]) [µg/mL] | MIC (Escherichia coli [10]) [µg/mL] | MIC (Escherichia coli [11]) [µg/mL] | MIC (Escherichia coli [12]) [µg/mL] | IC50 [19] [nM] | other results
8 | CC(C)(O/N=C(\C(=O)N[C@H]1CON(C2(C(=O)O)CCC(=O)O2)C1=O)c1csc(N)n1)C(=O)O (some centres undefined) | 46 | 32 (≈ 65.9 µM) | 32 (≈ 65.9 µM) | 4 (≈ 8.24 µM) | 32 (≈ 65.9 µM) | 33300 | 1230 |  | 0.5 (≈ 1.03 µM) | 0.5 (≈ 1.03 µM) | 0.25 (≈ 0.515 µM) | 0.25 (≈ 0.515 µM) | 0.25 (≈ 0.515 µM) | 0.5 (≈ 1.03 µM) | 0.5 (≈ 1.03 µM) | 0.25 (≈ 0.515 µM) | 1 (≈ 2.06 µM) | 0.5 (≈ 1.03 µM) | 0.25 (≈ 0.515 µM) | 92 | Ratio (Escherichia coli [14]): 4; MIC (Escherichia coli [9]): 0.25 µg/mL (≈ 0.515 µM)
9 | Nc1nc(/C(=N/OCc2cc(=O)c(O)cn2O)C(=O)N[C@H]2CON(C3(C(=O)O)CCC(=O)O3)C2=O)cs1 (some centres undefined) | 46 | 8 (≈ 14.9 µM) | 4 (≈ 7.43 µM) | 32 (≈ 59.4 µM) | 0.5 (≈ 0.929 µM) | 22200 | 2460 | 2 (≈ 3.71 µM) | 4 (≈ 7.43 µM) | 4 (≈ 7.43 µM) | 1 (≈ 1.86 µM) | 0.5 (≈ 0.929 µM) | 1 (≈ 1.86 µM) | 1 (≈ 1.86 µM) | 1 (≈ 1.86 µM) | 0.5 (≈ 0.929 µM) | 1 (≈ 1.86 µM) | 32 (≈ 59.4 µM) | 16 (≈ 29.7 µM) | 140 | MIC (Escherichia coli [9]): 1 µg/mL (≈ 1.86 µM)
10 | C[C@H]1[C@H](NC(=O)/C(=N\OC(C)(C)C(=O)O)c2csc(N)n2)C(=O)N1S(=O)(=O)O [AZTREONAM] | 3340 |  |  |  |  | > 300000 | 2870 |  |  |  |  |  |  |  |  |  |  |  |  | 8 | 
